Source: ChEMBL document CHEMBL2040785, “Regioselective synthesis and antimicrobial studies of ester linked 1,4-disubstituted 1,2,3-bistriazoles” (2012)
In brackets after ≈: the same amount, converted by molar mass.

Assays:
Type in all cases: functional
Candida albicans = assay: Antifungal activity against Candida albicans MTCC 183 after 48 hrs by serial dilution method; details: MTCC 183, 48 h
How it was run: (§1)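 Tube serial dilution MIC in Sabouraud dextrose broth. Stocks of 100 µg/ml were diluted in 1 ml sterile medium to 50–3.12 µg/ml, and each tube was inoculated with 100 µL of fungal suspension in sterile saline. Incubation at 25 ± 1 °C, 48 h for C. albicans and 120 h for A. niger. Fluconazole was the reference drug and DMSO the solvent control.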

Bacillus subtilis = assay: Antibacterial activity against Bacillus subtilis MTCC 441 after 24 hrs by serial dilution method; details: MTCC 441, 24 h
How it was run: (§2)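 Tube serial dilution MIC. Compounds held as 100 µg/ml stocks and serially diluted in tubes of 1 ml sterile double strength nutrient broth to 50–3.12 µg/ml. Each tube was inoculated with 100 µL of bacterial suspension in sterile saline. Incubation at 37 ± 1 °C for 24 h. Norfloxacin was the reference drug and DMSO the solvent control.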

Aspergillus niger = assay: Antifungal activity against Aspergillus niger MTCC 282 after 120 hrs by serial dilution method; details: MTCC 282, 120 h; how it was run: as §1
Escherichia coli = assay: Antibacterial activity against Escherichia coli MTCC 7443 after 24 hrs by serial dilution method; details: MTCC 7443, 24 h; how it was run: as §2

| Structure (SMILES) | MIC (Candida albicans) | MIC (Bacillus subtilis) | MIC (Aspergillus niger) | MIC (Escherichia coli) |
| --- | --- | --- | --- | --- |
| O=C(CC(=O)OCc1cn(Cc2ccccc2)nn1)OCc1cn(Cc2ccccc2)nn1 | 14 µM (≈ 6.25 µg/mL) | 28 µM (≈ 12.5 µg/mL) | 14 µM (≈ 6.25 µg/mL) | 28 µM (≈ 12.5 µg/mL) |
| OC(Cn1cncn1)(Cn1cncn1)c1ccc(F)cc1F [FLUCONAZOLE] | 10.2 µM (≈ 3.12 µg/mL) |  | 10.2 µM (≈ 3.12 µg/mL) |  |
| O=C(OCc1cn(CCc2ccccc2)nn1)c1cccc(C(=O)OCc2cn(CCc3ccccc3)nn2)n1 | 23.3 µM (≈ 12.5 µg/mL) | 23.3 µM (≈ 12.5 µg/mL) | 23.3 µM (≈ 12.5 µg/mL) | 23.3 µM (≈ 12.5 µg/mL) |
| O=C(CCC(=O)OCc1cn(Cc2ccccc2)nn1)OCc1cn(Cc2ccccc2)nn1 | 13.5 µM (≈ 6.22 µg/mL) | 27.1 µM (≈ 12.5 µg/mL) | 27.1 µM (≈ 12.5 µg/mL) | 27.1 µM (≈ 12.5 µg/mL) |
| O=C(CC(=O)OCc1cn(CCc2ccccc2)nn1)OCc1cn(CCc2ccccc2)nn1 | 26.3 µM (≈ 12.5 µg/mL) | 26.3 µM (≈ 12.5 µg/mL) | 26.3 µM (≈ 12.5 µg/mL) | 26.3 µM (≈ 12.5 µg/mL) |
| O=C(CCCCC(=O)OCc1cn(CCc2ccccc2)nn1)OCc1cn(CCc2ccccc2)nn1 | 12.1 µM (≈ 6.25 µg/mL) | 24.2 µM (≈ 12.5 µg/mL) | 24.2 µM (≈ 12.5 µg/mL) | 24.2 µM (≈ 12.5 µg/mL) |
| CCn1cc(C(=O)O)c(=O)c2cc(F)c(N3CCNCC3)cc21 [NORFLOXACIN] |  | 9.8 µM (≈ 3.13 µg/mL) |  | 9.8 µM (≈ 3.13 µg/mL) |
| O=C(OCc1cn(CCc2ccccc2)nn1)c1cccc(C(=O)OCc2cn(CCc3ccccc3)nn2)c1 | 23.3 µM (≈ 12.5 µg/mL) | 23.3 µM (≈ 12.5 µg/mL) | 23.3 µM (≈ 12.5 µg/mL) | 23.3 µM (≈ 12.5 µg/mL) |
| O=C(CCCCC(=O)OCc1cn(Cc2ccccc2)nn1)OCc1cn(Cc2ccccc2)nn1 | 12.8 µM (≈ 6.25 µg/mL) | 25.6 µM (≈ 12.5 µg/mL) | 12.8 µM (≈ 6.25 µg/mL) | 12.8 µM (≈ 6.25 µg/mL) |
| O=C(CCC(=O)OCc1cn(CCc2ccccc2)nn1)OCc1cn(CCc2ccccc2)nn1 | 12.8 µM (≈ 6.25 µg/mL) | 25.6 µM (≈ 12.5 µg/mL) | 25.6 µM (≈ 12.5 µg/mL) | 12.8 µM (≈ 6.25 µg/mL) |
| O=C(CCCC(=O)OCc1cn(CCc2ccccc2)nn1)OCc1cn(CCc2ccccc2)nn1 | 24.9 µM (≈ 12.5 µg/mL) | 24.9 µM (≈ 12.5 µg/mL) | 24.9 µM (≈ 12.5 µg/mL) | 24.9 µM (≈ 12.5 µg/mL) |
| O=C(OCc1cn(Cc2ccccc2)nn1)c1cccc(C(=O)OCc2cn(Cc3ccccc3)nn2)n1 | 12.3 µM (≈ 6.27 µg/mL) | 12.3 µM (≈ 6.27 µg/mL) | 24.6 µM (≈ 12.5 µg/mL) | 12.3 µM (≈ 6.27 µg/mL) |
| O=C(CCCC(=O)OCc1cn(Cc2ccccc2)nn1)OCc1cn(Cc2ccccc2)nn1 | 13.5 µM (≈ 6.41 µg/mL) | 26.3 µM (≈ 12.5 µg/mL) | 26.3 µM (≈ 12.5 µg/mL) | 26.3 µM (≈ 12.5 µg/mL) |
| O=C(OCc1cn(CCc2ccccc2)nn1)c1ccc(C(=O)OCc2cn(CCc3ccccc3)nn2)cc1 | 23.3 µM (≈ 12.5 µg/mL) | 23.3 µM (≈ 12.5 µg/mL) | 23.3 µM (≈ 12.5 µg/mL) | 23.3 µM (≈ 12.5 µg/mL) |
